Series [1] deals with Human immunodeficiency virus type 1 integrase (Human immunodeficiency virus 1, UniProt Q7ZJM1). Kind of series: Inhibition of HIV1 His6-tagged integrase assessed as inhibition of interaction with recombinant flag-tagged LEDGF/p75 incubated for 30 mins prior to substrate addition measured after 1 hr by AlphaScreen assay. In outline:
(§1)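 AlphaScreen in 25 mM Tris-HCl pH 7.4, 150 mM NaCl, 1 mM MgCl2, 0.01% Tween-20 and 0.1% BSA. His6-integrase (300 nM final) was preincubated with compound for 30 min at 4°C. Flag-LEDGF/p75 (100 nM) was then added for 1 h at 4°C. Ni-chelate acceptor and anti-flag donor beads (20 μg/ml each) followed for 1 h at 30°C, protected from light. Acceptor emission was read.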
In general terms: Alpha assays give light when donor and acceptor beads are brought close together.

In series [2] the target is Human immunodeficiency virus type 1 integrase (Human immunodeficiency virus 1) (UniProt Q7ZJM1). Kind of series: Inhibition of HIV1 His6-tagged integrase assessed as inhibition of interaction with recombinant flag-tagged LEDGF/p75 at 100 uM incubated for 30 mins prior to substrate addition measured after 1 hr by AlphaScreen assay. Summed up:
as §1

Series [3] can be described thus: Selectivity index, ratio of CC50 for human MT4 cells to EC50 for HIV 3B. The format is toxicity, cell-based. Conditions: read-out: Ratio CC50/EC50. In outline: (§2)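 HIV(IIIB) stock titrated on MT-4 cells to set the CCID50. MT-4 cells were infected with 100-300 CCID50 in the presence of five-fold serial compound dilutions. Protection from virus-induced cytopathic effect was read spectrophotometrically as MTT reduction to formazan by viable cells. EC50 is the concentration giving 50% protection. CC50 was determined in parallel on cells.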

The subject of series [4] is Human immunodeficiency virus. Kind of series: Antiviral activity against HIV 3B infected in human MT4 cells assessed as inhibition of virus-induced cytopathic effect by MTT assay. Type of series: functional, organism-based. Conditions: Human immunodeficiency virus 1, 3B. Summed up: as §2
On the technique in general: Cytopathic effects are the visible damage that an infection or toxin causes in cultured cells.

pEC50, pIC50: −log10 of the molar value. Calls of active or inactive are those of the source. The rule behind the calls is not given here.

Sequence of Human immunodeficiency virus type 1 integrase (Human immunodeficiency virus 1) (Q7ZJM1 as listed by the source): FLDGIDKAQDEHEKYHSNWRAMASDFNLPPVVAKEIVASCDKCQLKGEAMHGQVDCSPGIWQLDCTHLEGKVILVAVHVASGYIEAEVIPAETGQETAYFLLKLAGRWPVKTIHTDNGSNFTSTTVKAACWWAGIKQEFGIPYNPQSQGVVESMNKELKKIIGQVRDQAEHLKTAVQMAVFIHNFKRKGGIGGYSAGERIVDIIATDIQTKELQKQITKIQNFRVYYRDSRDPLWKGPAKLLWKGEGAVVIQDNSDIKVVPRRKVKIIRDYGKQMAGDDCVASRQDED
Sequence of Human immunodeficiency virus type 1 integrase (Q7ZJM1 whole entry): as the sequence (Q7ZJM1 as listed by the source) above

`CC(C)C(C(=O)O)N1C(=O)/C(=C/c2cccc3ccccc23)SC1=S` (stereo not given): in series [1], the pIC50 was 4.73. For the same molecule, the inhibition in series [2] is 89%.
Regarding `COc1ccc(/C=C2\SC(=S)N(CCC(=O)O)C2=O)cc1`, in series [3], the selectivity ratio was 61. Besides, the pIC50 in series [1] is < 4.00. For the same molecule, the inhibition in series [2] amounted to 66%. For the same molecule, the pEC50 in series [4] is 5.62.
In the case of `CCOc1cc(/C=C2\SC(=S)N(C(C(=O)O)C(C)C)C2=O)ccc1OC` (stereo not given), in series [2], the inhibition came out at 20%.
As to `COc1ccc2nc(/C=C3\SC(=S)N(C(C(=O)O)C(C)C)C3=O)ccc2c1` (stereo not given), the pIC50 in series [1] is 4.80.
With `COc1ccc(/C=C2\SC(=S)N(C(C(=O)O)C(C)C)C2=O)cc1OC` (stereo not given), in series [2], the inhibition entry is “inactive”.
On to `COc1ccc(/C=C2\SC(=S)N(C(C)C(=O)O)C2=O)cc1` (stereo not given), for which, in series [2], the inhibition stood at 47%.
Take `CCOc1cc(/C=C2\SC(=S)N(C(C(=O)O)C(C)C)C2=O)ccc1O` (stereo not given): in series [1], the pIC50 is 4.60.
Take `COc1cc(/C=C2\SC(=S)N(C(C(=O)O)C(C)C)C2=O)ccc1O` (stereo not given): the inhibition in series [2] stood at 43%.
In the case of `CC(C)C(C(=O)O)N1C(=O)/C(=C/c2ccc(O)cc2)SC1=S` (stereo not given), the pIC50 in series [1] is 4.36. The inhibition in series [2] came out at 77%.
In the same order, the values of `CCC(C(=O)O)N1C(=O)/C(=C/c2ccc(OC)cc2)SC1=S` (stereo not given) are < 4.00 and 54%.
With `COc1ccc(/C=C2\SC(=S)N(CC(=O)O)C2=O)cc1`, the inhibition in series [2] was determined as 36%.
Same read-out and setting: for `COc1ccc(/C=C2\SC(=S)N(C(C)CC(=O)O)C2=O)cc1` (stereo not given) the value was 29%; for `CCOc1ccc(/C=C2\SC(=S)N(C(C(=O)O)C(C)C)C2=O)cc1OC` (stereo not given), 28%.
On to `COc1ccc(/C=C2\SC(=S)N(C(C(=O)O)C(C)C)C2=O)cc1` (stereo not given), for which the pIC50 in series [1] was 4.38.

A word on the pIC50: it is the IC50 on a negative log10 scale, so that one unit is a factor of ten. What is called inhibition is how much of the control response was suppressed. The pEC50 is −log10 of the EC50, conventionally taken in molar units.
